inhibition, Activity and GI50 data for 19 compounds are collected here from ChEMBL document CHEMBL5316296, “Indole Derivatives as New Structural Class of Potent and Antiproliferative Inhibitors of Monocarboxylate Transporter 1 (MCT1; SLC16A1)” (J Med Chem, 2023).

The source made the active and inactive calls. The calls are words filed in the database; no cut-off is given here. Bounds are passed on as bounds.

A word on the GI50: it is the concentration giving 50% growth inhibition.

Test system in one data set: not listed separately
Description: Growth inhibition of human A549 cells expressing MCT1 at 50 uM incubated for 72 hrs by MTT assay relative to control. It is filed as toxicity, cell-based. The following applies: read-out: GI. A general note: Tetrazolium assays rely on reduction of a dye to a coloured formazan, in cell work by metabolically active cells.
As for `O=C(O)C(=O)CBr` [BROMOPYRUVATE], the inhibition at 72 h, 50 µM was not below 90%.

A further data set addresses T1, Monocarboxylate transporter 4 (Homo sapiens) (UniProt O15427).
T1 sequence (whole entry): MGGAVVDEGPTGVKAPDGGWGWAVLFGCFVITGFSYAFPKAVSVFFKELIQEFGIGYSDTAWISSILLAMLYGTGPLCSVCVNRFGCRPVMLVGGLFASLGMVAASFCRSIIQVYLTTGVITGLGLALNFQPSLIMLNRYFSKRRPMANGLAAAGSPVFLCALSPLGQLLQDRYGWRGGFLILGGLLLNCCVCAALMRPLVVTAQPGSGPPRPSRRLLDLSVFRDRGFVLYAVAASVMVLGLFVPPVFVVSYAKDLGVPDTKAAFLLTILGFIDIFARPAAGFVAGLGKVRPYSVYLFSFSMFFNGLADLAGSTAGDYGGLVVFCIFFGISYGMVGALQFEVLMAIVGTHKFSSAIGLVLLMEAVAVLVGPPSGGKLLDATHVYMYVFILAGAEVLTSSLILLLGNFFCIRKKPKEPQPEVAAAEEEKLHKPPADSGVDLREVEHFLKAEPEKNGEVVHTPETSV
Description: Inhibition of MCT4 in human MDA-MB-231 cells assessed as inhibition of acidic lactate extrusion by measuring reduction in pH at 10 uM incubated for 12 hrs by BCECF-AM dye based fluorescence spectrophotometric analysis.
Details: not given
It is filed as cell-based. Put shortly: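 MDA-MB-231 cells (50,000/well) plated overnight, then treated with 10 μM compound for 12 h at 37 °C. Loaded with BCECF-AM (5 μM, 1 h), washed twice. Intracellular pH from emission ratio against per-plate calibration (pH 4.5–7.5 buffers with 10 μM nigericin and 10 μM valinomycin, 30 min, room temperature).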
For `COC(=O)/C(C#N)=C/c1cn(CC(=O)Nc2ccccc2)c2ccccc12`, the inhibition result is “inactive”.

As for `COC(=O)/C(C#N)=C/c1cn(CC(=O)Nc2cccc(OC)c2)c2ccccc12`, the inhibition result was “inactive”.

With `COC(=O)/C(C#N)=C/c1cn(CC(=O)Nc2ccc(Cl)cc2)c2ccccc12`, the inhibition result was “inactive”.

For `COC(=O)/C(C#N)=C/c1cn(CC(=O)Nc2ccc(C)cc2)c2ccccc12`, the inhibition result was “inactive”.

On to `COC(=O)/C(C#N)=C/c1cn(CC(=O)Nc2ccccc2C)c2ccccc12`, for which the inhibition result is “inactive”.

Take `COC(=O)/C(C#N)=C/c1cn(CC(=O)Nc2ccccc2OC)c2ccccc12`: the inhibition result is “inactive”.

Turning to `COC(=O)/C(C#N)=C/c1cn(CC(=O)Nc2ccc(C)cn2)c2ccccc12`, the inhibition entry is “inactive”.

For the compound `COC(=O)/C(C#N)=C/c1cn(CC(=O)Nc2cccnc2)c2ccccc12`, the inhibition result is “inactive”.

In the case of `COC(=O)/C(C#N)=C/c1cn(CC(=O)Nc2ccc(Br)cc2)c2ccccc12`, the inhibition entry is “inactive”.

Take `COC(=O)/C(C#N)=C/c1cn(CC(=O)Nc2ccc(Br)cn2)c2ccccc12`: the inhibition entry was “inactive”.

For `COC(=O)/C(C#N)=C/c1cn(CC(=O)Nc2ccc3ccccc3c2)c2ccccc12`, the inhibition result was “inactive”.

With `COC(=O)/C(C#N)=C/c1cn(CC(=O)Nc2cccc3ccccc23)c2ccccc12`, the inhibition result is “inactive”.

For `COC(=O)/C(C#N)=C/c1cn(CC(=O)Nc2ccc(F)cc2)c2ccccc12`, the inhibition result is “inactive”.

For `COC(=O)/C(C#N)=C/c1cn(CC(=O)Nc2ccc(OC)cc2)c2ccccc12`, the inhibition result was “inactive”.

For the compound `COC(=O)/C(C#N)=C/c1cn(CC(=O)Nc2c(Cl)cccc2Cl)c2ccccc12`, the inhibition entry is “inactive”.

`COC(=O)/C(C#N)=C/c1cn(CC(=O)Nc2ccccn2)c2ccccc12`: the inhibition entry was “inactive”.

The next data set concerns NIH3T3. Description: Cytotoxicity against mouse NIH3T3 cells assessed as cell viability incubated for 72 hrs by MTT assay. It counts as toxicity, cell-based. The following applies: nih3t3, 72 h. Put shortly:
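NIH/3T3 murine embryonic fibroblasts (5000/well) screened at 10 and 50 μM compound for 72 h at 37 °C, 5% CO2. MTT readout (1 h), DMSO-dissolved formazan read at 570 nm, 690 nm background. DMSO and culture medium define 0 and 100% viability; at least three independent experiments.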
With `COC(=O)/C(C#N)=C/c1cn(CC(=O)Nc2ccccc2)c2ccccc12`, the Activity result is listed as “Non-Toxic”.

For the compound `COC(=O)/C(C#N)=C/c1cn(CC(=O)Nc2cccc(OC)c2)c2ccccc12`, the Activity result is reported as “Non-Toxic”.

Take `COC(=O)/C(C#N)=C/c1cn(CC(=O)Nc2ccc(Cl)cc2)c2ccccc12`: the Activity result is recorded as “Non-Toxic”.

`COC(=O)/C(C#N)=C/c1cn(CC(=O)Nc2ccc(C)cc2)c2ccccc12`: the Activity entry is on record as “Non-Toxic”.

On to `COC(=O)/C(C#N)=C/c1cn(CC(=O)Nc2ccccc2C)c2ccccc12`, for which the Activity result was “Non-Toxic”.

Regarding `COC(=O)/C(C#N)=C/c1cn(CC(=O)Nc2ccccc2OC)c2ccccc12`, the Activity entry is “Non-Toxic”.

`N#C/C(=C\c1ccc(O)cc1)C(=O)O` [alpha-CYANO-4-HYDROXYCINNAMIC ACID]: the Activity result is reported as “Non-Toxic”.

Take `COC(=O)/C(C#N)=C/c1cn(CC(=O)Nc2ccc(C)cn2)c2ccccc12`: the Activity result is “Non-Toxic”.

In the case of `COC(=O)/C(C#N)=C/c1cn(CC(=O)Nc2cccnc2)c2ccccc12`, the Activity result is listed as “Non-Toxic”.

For `COC(=O)/C(C#N)=C/c1cn(CC(=O)Nc2ccc(Br)cc2)c2ccccc12`, the Activity entry is “Non-Toxic”.

Consider `COC(=O)/C(C#N)=C/c1cn(CC(=O)Nc2ccc(Br)cn2)c2ccccc12`, for which the Activity result was “Non-Toxic”.

As for `COC(=O)/C(C#N)=C/c1cn(CC(=O)Nc2ccc3ccccc3c2)c2ccccc12`, the Activity result is “Non-Toxic”.

In the case of `COC(=O)/C(C#N)=C/c1cn(CC(=O)Nc2cccc3ccccc23)c2ccccc12`, the Activity entry is given as “Non-Toxic”.

Take `COC(=O)/C(C#N)=C/c1cn(CC(=O)Nc2ccc(F)cc2)c2ccccc12`: the Activity entry is “Non-Toxic”.

As for `COC(=O)/C(C#N)=C/c1cn(CC(=O)Nc2ccc(OC)cc2)c2ccccc12`, the Activity result is on record as “Non-Toxic”.

In the case of `COC(=O)/C(C#N)=C/c1cn(CC(=O)Nc2c(Cl)cccc2Cl)c2ccccc12`, the Activity entry was “Non-Toxic”.

Regarding `COC(=O)/C(C#N)=C/c1cn(CC(=O)Nc2ccccn2)c2ccccc12`, the Activity result is listed as “Non-Toxic”.

The test system of another data set is A549. Description: Antiproliferative activity against human A549 cells expressing MCT1 assessed as effect on cell viability incubated for 72 hrs in the presence of glucose by MTT assay. It counts as functional, cell-based.
Details: not given
The method in brief:
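A-549 cells (5000/well) with compound over 72 h; glucose added every 12 h to give 25% or 50% of the original 4.5 g/L. Viability by MTT, absorbance 570 nm (690 nm background). DMSO and culture medium define 0 and 100%; at least three independent experiments.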
Regarding `COC(=O)/C(C#N)=C/c1cn(CC(=O)Nc2ccc(C)cn2)c2ccccc12`, the result was inactive.

As for `COC(=O)/C(C#N)=C/c1cn(CC(=O)Nc2ccc(OC)cc2)c2ccccc12`, the outcome was inactive.

Test system in the next data set: not listed separately
Description: Induction of doxorubicin sensitization in human A549 cells expressing MCT1 assessed as doxorubicin GI50 at 50 nM incubated for 72 hrs by MTT assay. It is filed as functional.
Details: not given
The method in brief: (§1)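 A-549 cells (~5000/well) given test compound at fixed 50, 100 or 500 nM plus doxorubicin dilution series 50 nM–50 μM. Incubated 72 h at 37 °C, 5% CO2, then MTT readout.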
As to `COC(=O)/C(C#N)=C/c1cn(CC(=O)Nc2ccc(C)cn2)c2ccccc12`, the GI50 worked out at 38.6 nM.

For `COC(=O)/C(C#N)=C/c1cn(CC(=O)Nc2ccc(OC)cc2)c2ccccc12`, the GI50 was 40 nM.

Test system in a further data set: not listed separately
Description: Induction of doxorubicin sensitization in human A549 cells expressing MCT1 assessed as doxorubicin GI50 at 100 nM incubated for 72 hrs by MTT assay. It counts as functional.
Details: not given
The method in brief: as §1
For the compound `COC(=O)/C(C#N)=C/c1cn(CC(=O)Nc2ccc(C)cn2)c2ccccc12`, the GI50 was 25.4 nM.

For `COC(=O)/C(C#N)=C/c1cn(CC(=O)Nc2ccc(OC)cc2)c2ccccc12`, the 50% growth inhibitory concentration (GI50) came out at 27.7 nM.

Test system in another data set: not listed separately
Kind of data set: Antiproliferative activity against human A2780 ADR cells expressing ABCB1 assessed as growth inhibition incubated for 72 hrs by MTT assay. It counts as functional.
Details: not given
With `COc1cccc2c1C(=O)c1c(O)c3c(c(O)c1C2=O)C[C@@](O)(C(=O)CO)C[C@@H]3O[C@H]1C[C@H](N)[C@H](O)[C@H](C)O1` [DOXORUBICIN], the 50% growth inhibitory concentration (GI50) was 802 nM.

Test system in the next data set: not listed separately
Kind of data set: Induction of doxorubicin sensitization in human A2780 ADR cells expressing ABCB1 assessed as doxorubicin at 1 uM incubated for 72 hrs by MTT assay.
Details: not given
It is filed as functional. Put shortly: (§2)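 ABCB1-expressing A2780/ADR cells (grown in RPMI-1640 with 10% FBS) were exposed to a doxorubicin dilution series, with or without a fixed test-compound level of 1.0, 2.0, 3.5 or 5.0 μM. Viability was read by MTT, with DMSO as 0% and medium as 100%. GI50 values come from at least three independent experiments and are compared with doxorubicin alone on sensitive A2780 cells.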
Regarding `COC(=O)/C(C#N)=C/c1cn(CC(=O)Nc2ccc(C)cn2)c2ccccc12`, the GI50 stood at 516 nM.

Turning to `COC(=O)/C(C#N)=C/c1cn(CC(=O)Nc2ccc(OC)cc2)c2ccccc12`, the concentration for 50% growth inhibition (GI50) came to 332 nM.

Test system in a further data set: not listed separately
Kind of data set: Induction of doxorubicin sensitization in human A2780 ADR cells expressing ABCB1 assessed as doxorubicin at 2 uM incubated for 72 hrs by MTT assay. It is filed as functional.
Details: not given
Put shortly: as §2
With `COC(=O)/C(C#N)=C/c1cn(CC(=O)Nc2ccc(C)cn2)c2ccccc12`, the concentration for 50% growth inhibition (GI50) stood at 165 nM.

For `COC(=O)/C(C#N)=C/c1cn(CC(=O)Nc2ccc(OC)cc2)c2ccccc12`, the concentration for 50% growth inhibition (GI50) came to 214 nM.

Test system in another data set: not listed separately
Kind of data set: Induction of doxorubicin sensitization in human A2780 ADR cells expressing ABCB1 assessed as doxorubicin at 3.5 uM incubated for 72 hrs by MTT assay. It counts as functional.
Details: not given
The method in brief:
as §2
On to `COC(=O)/C(C#N)=C/c1cn(CC(=O)Nc2ccc(C)cn2)c2ccccc12`, for which the GI50 was 32.4 nM.

On to `COC(=O)/C(C#N)=C/c1cn(CC(=O)Nc2ccc(OC)cc2)c2ccccc12`, for which the 50% growth inhibitory concentration (GI50) amounted to 110 nM.

Test system in a further data set: not listed separately
Kind of data set: Induction of doxorubicin sensitization in human A2780 ADR cells expressing ABCB1 assessed as doxorubicin at 5 uM incubated for 72 hrs by MTT assay. It is filed as functional.
Details: not given
Put shortly:
as §2
For `COC(=O)/C(C#N)=C/c1cn(CC(=O)Nc2ccc(C)cn2)c2ccccc12`, the GI50 was found to be 12.9 nM.

Regarding `COC(=O)/C(C#N)=C/c1cn(CC(=O)Nc2ccc(OC)cc2)c2ccccc12`, the GI50 came out at 32.2 nM.

A further data set concerns A2780 ADR. Description: Induction of doxorubicin sensitization in human A2780 ADR cells expressing ABCB1 assessed as left shift of the concentration-effect curve at 5 uM incubated for 72 hrs by MTT assay. It is filed as functional, cell-based.
Details: not given
Put shortly: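 ABCB1-expressing A2780/ADR cells given test compound at 1.0, 2.0, 3.5 or 5.0 μM with a doxorubicin series; MTT viability readout. Shift of doxorubicin concentration-effect curve compared against parental A2780. DMSO and medium define 0 and 100%; at least three independent experiments.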
For the compound `COC(=O)/C(C#N)=C/c1cn(CC(=O)Nc2ccc(C)cn2)c2ccccc12`, the outcome was Active.

On to `COC(=O)/C(C#N)=C/c1cn(CC(=O)Nc2ccc(OC)cc2)c2ccccc12`, for which the outcome was Active.
